# Calls of active or inactive are those of the source. The rule behind the calls is not given here.
# What was measured:
# [1] = Chemical stability of the compound in RPMI cell culture media assessed as half life at 2 mM; type: physicochemical
# How it was run: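 Compound at 2 mM incubated in RPMI/FBS 9:1 (v/v) at 37 °C. Decomposition followed by HPLC on a C18 column. Half-life calculated from the degradation course.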
# [2] = Cytotoxicity against human CEM-T4 cells assessed as cell viability at 30 uM after 7 days by MTT assay; type: cell-based; details: cem-t4, 168 h
# How it was run: (§1)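 CEM-T4 cells cultured at 37 °C, 5% CO2 in RPMI/10% FCS containing compound, with neat medium as control. After 7 days, MTT (5 mg/mL solution) added for 3 h at 37 °C. Cells centrifuged, supernatant removed, formazan dissolved in DMSO and read at 560 nm. CC50 and CC90 determined on mock-infected cells.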
# [3] = Selectivity index, ratio of CC50 for human CEM-T4 cells to EC50 for HIV1 infected human CEM-T4 cells; type: toxicity, cell-based; details: read-out: Ratio CC50/EC50
# How it was run: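 Selectivity index calculated as CC50/EC50, both measured in CEM-T4 cells, and rounded.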
# [4] = tested on: Human immunodeficiency virus 1; test: Antiviral activity against HIV1 infected in human CEM-T4 cells assessed as reduction in viral protein p24 production preincubated for 24 hrs measured after 8 days by MTT assay; type: functional, organism-based; details: Human immunodeficiency virus 1, CEM-T4
# How it was run: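 CEM-T4 cells, 20000 per well in 200 μL, preincubated 24 h at 37 °C, 5% CO2 in RPMI/10% FCS containing compound at 0,001–20 μM. Cells then inoculated with a known amount of HIV. Viral p24 read after 8 days by the MTT method. Triplicate cultures per concentration.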
# [5] = tested on: Human immunodeficiency virus 1; test: Antiviral activity against HIV1 infected in human CEM/TK- cells assessed as inhibition of virus-induced cytopathogenicity; type: functional, organism-based
# [6] = Dissociation constant, pKa of the compound in aqueous solution; type: physicochemical
# [7] = Cytotoxicity against human CEM-T4 cells assessed as cell viability at 50 uM after 7 days by MTT assay; type: cell-based; details: cem-t4, 168 h; how it was run: as §1
# [8] = Cytotoxicity against human CEM-T4 cells assessed as cell viability after 7 days by MTT assay; type: cell-based; how it was run: as §1
# [9] = molecular target: Human immunodeficiency virus type 1 reverse transcriptase (Human immunodeficiency virus 1) (UniProt Q72547); test: Inhibition of HIV1 recombinant reverse transcriptase at <= 3 uM preincubated for 5 mins measured after 1 hr by electrophoresis analysis
# How it was run: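 Recombinant HIV-1 RT preincubated 5 min at 45 °C with compound in 50 mM Tris-HCl pH 8.3, 75 mM KCl, 3 mM MgCl2, 10 mM DTT. Started with dNTPs (50 μM final) and run 60 min at 45 °C. Products resolved on 12% denaturing PAGE and imaged by autoradiography. Fully extended product quantified.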
# [10] = tested on: Human immunodeficiency virus 1; test: Antiviral activity against HIV1 infected in human CEM/TK+ cells assessed as inhibition of virus-induced cytopathogenicity; type: functional, organism-based
# [11] = Chemical stability of the compound in RPMI cell culture media assessed as compound decomposition by HPLC analysis in presence of human MT4 cells; type: ADME, cell-based
# How it was run: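 Compound incubated at 37 °C in RPMI cell culture medium in the presence of MT-4 cells. Degradation rate and decomposition products followed by HPLC on a C18 column.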
# [12] = Cytotoxicity against human CEM-T4 cells assessed as cell viability at 200 uM after 7 days by MTT assay; type: cell-based; details: cem-t4, 168 h; how it was run: as §1
Structure (SMILES),half-life at 2000 µM [1] [h],Activity [2],selectivity ratio [3],EC50 [4] [nM],EC90 [4] [nM],inhibition [5],pKa [6],Activity [7],CC50 at 168 h [8] [nM],inhibition [9],inhibition [10],Stability [11],Activity [12],CC90 at 168 h [8] [nM]
O=c1ccn([C@H]2CC[C@@H](COP(=O)(O)Nc3cccnc3)O2)c(=O)[nH]1,27.9,Non-toxic,< 3,> 10000,> 10000,inactive,,,,,,,,
O=c1ccn([C@H]2CC[C@@H](COP(=O)(O)Nc3ccncc3)O2)c(=O)[nH]1,32.1,,> 250,200,1350,inactive,< 8,Non-toxic,,,,,,
Cc1cn([C@H]2C[C@H](N=[N+]=[N-])[C@@H](COP(=O)(O)O)O2)c(=O)[nH]c1=O [AZIDOTHYMIDINE MONOPHOSPHATE],3.6,,10000,10,,,,,100000,,,,,
O=c1ccn([C@H]2CC[C@@H](COP(=O)(O)Nc3ccccc3)O2)c(=O)[nH]1,,,,,,inactive,,,,,,,,
Cc1cn([C@H]2C[C@H](N=[N+]=[N-])[C@@H](COP(=O)(O)Nc3ccncc3)O2)c(=O)[nH]c1=O,> 120,,> 182000,1.1,6,inactive,< 8,,,inactive,Active,Stable,Non-toxic,
Cc1cn([C@H]2C[C@H](N=[N+]=[N-])[C@@H](COP(=O)(O)Nc3cccnc3)O2)c(=O)[nH]c1=O,73.3,,> 87000,2.3,9,inactive,,,,inactive,Active,Stable,Non-toxic,
Nc1cccnc1,,,< 10,> 20000,> 20000,,6.03,,,,,,Non-toxic,
Nc1ccncc1 [DALFAMPRIDINE],,,< 10,> 20000,> 20000,,9.13,,,,,,Non-toxic,
CCN(CC)CC.Cc1cn([C@H]2C[C@H](N=[N+]=[N-])[C@@H](COP(=O)(O)Nc3ccccc3)O2)c(=O)[nH]c1=O,> 120,,> 300,600,> 10000,inactive,,,> 200000,,,,,> 200000
Nc1ccccn1 [2-AMINOPYRIDINE],,,< 10,> 20000,> 20000,,,,,,,,Non-toxic,
Cc1cn([C@H]2C[C@H](N=[N+]=[N-])[C@@H](CO)O2)c(=O)[nH]c1=O [ZIDOVUDINE],,,> 100000,< 2,5,,,,> 200000,,,,,> 200000
COc1ccc(N)cc1,,,,,,,4.58,,,,,,,
Nc1ccc(Cl)cc1 [4-CHLOROANILINE],,,,,,,3.99,,,,,,,
CCN(CC)CC.Cc1cn([C@H]2C[C@H](N=[N+]=[N-])[C@@H](COP(=O)(O)Nc3ccc(Cl)cc3)O2)c(=O)[nH]c1=O,> 120,,14500,20,100,inactive,,,290000,,,,,360000
